ABCG2 block = human ABCG2 inhibition, ABCB1 as counter-screen. Q9UNQ0. inhibition, % at 6.6 µM. AID 1325. IgMXP3 cells, JC-1 efflux, flow cytometry. actives 0.1% (n = 190,000);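 active means inhibition above 80%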
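Test system: IgMXP3 (ABCG2) plus far-red-tagged CCRF-Adr (ABCB1) cells. Reagent: JC-1 dye as substrate. Timing: 10 min exposure at 25 °C with rotation, no wash. Measured by: flow cytometric JC-1 green MFI at 530 nm. Read-out: percent efflux inhibition, scaled nicardipine 100% to DMSO 0%. Control set: nicardipine and DMSO wells.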
Ins promoter up = MIN6 insulin promoter up-regulation | z-score at 5 µM | MIN6 insulin promoter-GFP reporter, high-content imaging; hits give high values | AID 1625 | actives 0.3% (n = 190,000);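 active means z-score above 3 at 5 µM with at least 500 cells counted in the well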
DDE Tn6 FP inh = inhibitors of Tn6 peptide binding to human fibrin DD(E); P02675; AID 720509; Fibrin DD(E) TRITC-Tn6 fluorescence polarization displacement; inhibition, % at 8.3 µM; actives 0.21% (n = 370,000);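 active means inhibition above a per-campaign cutoff: mean of compounds within control limits plus 3 SD, cut at about 15% in these data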
DDE Tn7 FP inh = DD(E)-Tn7 binding inhibition, primary FP screen. P02675. FP displacement of FITC-Tn7 peptide from fibrin DD(E); 0% = median of compound wells per plate. inhibition, % at 8.3 µM. actives 0.13% (n = 370,000);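 active means inhibition above the mean of compounds falling within the control limits plus 3 SD of them, cut at about 14% in these data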
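Assay system: human fibrin DD(E) protein / Input: 2 µM fibrin DD(E) / Benchmarks: high control of 10 µM Aha-Tn7 peptide / Measured by: fluorescence polarization of the labelled Tn7 tracer / Medium: Tris buffer with calcium and detergent, pH 7.8 / Timing: 10 min compound pre-incubation, 3 h probe incubation at room temperature / Repeats: one replicate per compound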
ABCB1 inh = human ABCB1 inhibition, ABCG2 as counter-screen; inhibition, % at 6.6 µM; CCRF-Adr cells, JC-1 efflux, flow cytometry; AID 1326; P08183; actives 0.067% (n = 190,000); in the data active means inhibition above about 40%;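 further: higher value means more JC-1 retained so stronger ABCB1 efflux block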
GRK2 aptamer HTS = inhibitors of human GRK2 displacing RNA aptamer; P25098; actives 0.59% (n = 330,000); bead flow cytometry, FAM-aptamer displacement from GRK2; inhibition of aptamer binding, % at 10 µM; AID 488847;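 active means inhibition of aptamer binding above 40%, roughly 3 SD of noise, on plates passing a quality check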;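 further: median bead fluorescence of bound FAM aptamer so fluorescent compounds give negative values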
Target sequence (P25098 whole entry, looked up): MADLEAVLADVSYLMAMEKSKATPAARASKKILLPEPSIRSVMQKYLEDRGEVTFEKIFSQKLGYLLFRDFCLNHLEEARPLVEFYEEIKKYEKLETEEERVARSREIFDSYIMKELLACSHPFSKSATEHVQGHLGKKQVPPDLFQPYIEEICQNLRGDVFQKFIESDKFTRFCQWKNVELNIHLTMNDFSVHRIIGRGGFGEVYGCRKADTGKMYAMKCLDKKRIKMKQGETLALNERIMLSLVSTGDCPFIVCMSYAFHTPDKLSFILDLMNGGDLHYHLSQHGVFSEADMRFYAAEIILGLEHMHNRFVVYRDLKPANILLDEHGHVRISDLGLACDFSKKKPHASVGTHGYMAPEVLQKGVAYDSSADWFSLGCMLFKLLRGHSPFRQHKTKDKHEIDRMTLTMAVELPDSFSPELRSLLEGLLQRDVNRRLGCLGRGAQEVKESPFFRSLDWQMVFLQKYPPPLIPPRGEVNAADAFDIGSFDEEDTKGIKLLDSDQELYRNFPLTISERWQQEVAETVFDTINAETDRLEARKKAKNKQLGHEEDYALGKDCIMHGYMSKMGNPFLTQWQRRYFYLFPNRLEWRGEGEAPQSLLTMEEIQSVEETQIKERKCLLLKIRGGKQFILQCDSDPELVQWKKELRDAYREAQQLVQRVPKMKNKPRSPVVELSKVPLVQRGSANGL
GRK2 inh confirm = human GRK2 inhibition confirmation, cherry pick 1; shares compounds with GRK2 aptamer HTS; bead-bound GRK2, FAM-aptamer displacement, flow cytometry; aptamer displacement, % at 10 µM; actives 4% (n = 2,000); AID 504451;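 active means aptamer displacement above 40%, near three times the noise of non-fluorescent compounds, on plates passing quality checks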;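 further: negative values mostly reflect intrinsic compound fluorescence rather than true enhancement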
Aptamer quench = fluorescent aptamer quenching in GRK2 counter-screen dose response. shares compounds with GRK2 aptamer HTS. Fluorescent RNA aptamer beads, flow cytometry; hits give high values. fluorescence change (kMESF span), kMESF (concentration not given with the values). 110 tested, under 10 active. AID 504521;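 active means compounds whose bead fluorescence drops by more than 37 kMESF across the dose range, marking them as dye quenchers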
Aptamer quench SP = quenches fluorescent RNA aptamer, GRK2 hit artifact | shares compounds with GRK2 aptamer HTS | Carboxyfluorescein RNA aptamer on beads, flow cytometry quenching; hits give low values | fluorescence response (% of DMSO), % at 10 µM | 2,000 tested, under 10 active;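 active means compounds that quench the bead-bound fluorescent RNA probe, cutting fluorescence to under half of the solvent control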;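 further: counterscreen run without GRK2 so only probe quenching by compound is measured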
GRK2 confirm 2 = human GRK2 inhibition confirmation, cherry pick 2 | AID 504782 | inhibition of aptamer binding, % at 10 µM | shares compounds with GRK2 aptamer HTS | 360 tested, under 10 active | bead-bound GRK2, FAM-aptamer displacement, flow cytometry;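 active means inhibition of aptamer binding above 40%, about triple the noise seen with nonglowing compounds, on plates passing quality control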;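 further: negative values mostly come from compounds that fluoresce themselves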
FAM quench SP = quenches fluorescent RNA aptamer, GRK2 hit artifact; shares compounds with GRK2 aptamer HTS; carboxyfluorescein RNA aptamer beads, flow cytometry quenching; hits give low values; fluorescence response vs DMSO, % at 10 µM; 360 tested, under 10 active; AID 588494;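 active means response vs DMSO under 50%, meaning signal dropped by over half, treated as fluorescence quencher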;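 further: labelled aptamer on streptavidin beads without GRK2 as a quench counter-screen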
Numbers stand for hits; . = inactive; / = no result shown. A selection: hits, their analogues and other compounds. The true share with any hit is near 0.99%.

SMILES | ABCG2 block | Ins promoter up | DDE Tn6 FP inh | DDE Tn7 FP inh | ABCB1 inh | GRK2 aptamer HTS | GRK2 inh confirm | Aptamer quench SP | others
CCOC(=O)c1sc(NC(=O)c2cccs2)cc1C | . | . | . | . | . | . | / | /
CCN(CC)C(=O)Cn1cc(C(=O)C(=O)N2CCc3ccccc32)c2ccccc21 | . | / | . | . | . | . | . | .
CC1CCN(C(=O)COC(=O)/C=C/c2ccc(Br)o2)CC1 | / | / | . | . | / | . | / | /
CN(C)NC(=S)NC(=O)C12CC3CC(CC(C3)C1)C2 | . | . | . | . | . | . | / | /
CSCCC(NS(=O)(=O)c1ccccc1F)C(=O)NCc1cccs1 (centres undefined) | / | / | . | . | / | 61 | . | .
Cc1oc(C(=O)O)cc1COc1ccc2c3c(c(=O)oc2c1C)CCC3 | . | . | . | . | . | 73.0 | . | .
Cc1nc(SCC(=O)NCc2ccco2)[nH]c(=O)c1C | . | . | . | . | . | . | / | / | GRK2 confirm 2=.;FAM quench SP=.
CC1CCN(C(C(=O)Nc2ccc3c(c2)OCO3)c2ccccc2)CC1 (centres undefined) | . | . | . | . | . | 43 | . | .
CCOc1ccc(NC(=O)c2c3c(nc4ccccc24)CCC3)cc1 | . | . | . | . | . | . | / | /
CCCCCCCCN1C(=O)[C@@H](CC(=O)NCC23CC4CC(CC(C4)C2)C3)C[C@@]2(C(=O)OC)C1=C[C@H](C1CCCC1)O[C@@H]2C | / | / | . | . | / | / | / | /
COc1ccc(CN([C@H](C)CO)S(=O)(=O)N(Cc2ccccc2)[C@H](CO)C(C)C)cc1 | / | / | . | . | / | 46.0 | . | .
COC(=O)C1CN(Cc2ccc(OC)cc2)CCS(=O)(=O)N1Cc1cn(Cc2ccc(OC)cc2)nn1 (centres undefined) | / | / | . | . | / | / | / | /
COc1cccc(CC2(CO)CCCN(Cc3ccc(C)s3)C2)c1 (centres undefined) | . | . | . | . | . | . | / | /
C=CCNC(=S)N(C)[C@H]1C[C@H]2c3[nH]c4c(-c5ccccc5)cccc4c3CCN2C(=O)[C@H]1[C@H](C)O | / | / | . | . | / | / | / | /
COc1ccc(CNC(=O)C2COc3ccccc3O2)cc1 (centres undefined) | . | / | . | . | . | . | / | /
COc1cccc(CNc2ccc3[nH]c(=O)[nH]c3c2)c1OCc1ccccc1F | / | / | . | . | / | 91 | . | .
CC(C)c1onc(C(=O)NC2CCCC2)c1[N+](=O)[O-] | . | . | . | . | . | . | / | /
O=C(N=Nc1c(O)[nH]c2ccc(Cl)cc12)c1cc(-c2cccs2)nc2ccccc12 | . | . | . | . | . | . | . | .
Cc1cc2nc3s/c(=C/c4ccc(-c5ccccc5C(=O)O)o4)c(=O)n3c2cc1C | / | / | . | . | / | . | / | /
CC(C)CCn1c(COc2ccccc2)n[nH]c1=S | . | . | . | . | . | 53 | . | .
Cc1ccccc1CNC(=O)c1ccccc1C | . | . | . | . | . | . | / | /
COC(=O)C1=C(C)N(Cc2ccc(C(F)(F)F)cc2)C(=NCc2ccc(C(F)(F)F)cc2)NC1c1cccc(C(F)(F)F)c1 (centres undefined) | / | / | . | . | / | / | / | /
Cc1ccc2cccc(N=Cc3c(C)[nH]n(-c4ccccc4)c3=O)c2n1 | . | . | . | . | . | . | . | .
CCCC(=O)N1CCC[C@]2(CC[C@@H](CCC(=O)N(CC)CC)O2)C1 | / | / | . | . | / | / | / | /
Nc1ccc(Nc2ccc([N+](=O)[O-])cc2[N+](=O)[O-])cc1 | . | . | . | . | . | 84 | . | .
SMILES | ABCG2 block | Ins promoter up | DDE Tn6 FP inh | DDE Tn7 FP inh | ABCB1 inh | GRK2 aptamer HTS | GRK2 inh confirm | Aptamer quench SP | others
CC[n+]1ccc(C[n+]2ccccc2)c2ccccc21 | . | . | . | . | . | 54 | . | .
CC(C)c1ccccc1NC(=O)[C@@H]1CCCN1S(=O)(=O)c1cccc2cccnc12 | / | / | . | . | / | / | / | /
CC(=O)Nc1sc2c(c1-c1nc3ccccc3s1)CCCN(C(C)C)C2 | / | / | . | . | / | / | / | /
Cc1ccc(OCC(=O)c2c(N)n(C)c(=O)n(C)c2=O)c([N+](=O)[O-])n1 | / | / | . | . | / | 77.0 | 60.5 | . | Aptamer quench=.
CCC(C)Nc1nc2c(c(=O)[nH]c(=O)n2C)n1CCC(C)C (centres undefined) | . | . | . | . | . | 52 | . | .
Cc1ccc(NC(=O)c2cc(N3C(=O)C=CC3=O)ccc2N2CCOCC2)cc1Cl | . | . | . | . | . | 71 | . | .
O=C(Nc1ccccc1Cl)c1cc(C2CCCN(C(=O)c3ccccc3)C2)on1 (centres undefined) | / | / | . | . | / | / | / | /
CCCCCCN1C[C@H](n2cc(-c3ccc(F)cc3)nn2)[C@@H](O)C[C@@H]1c1ccc(C)cc1 | / | / | . | . | / | / | / | /
C/C(=N\Nc1nc(C)cc(C)n1)c1ccc(N2CCOCC2)cc1 | . | . | . | . | . | . | / | /
COc1ccc(C(C(=O)N(C)C2CCCC2)N(Cc2ccc(F)cc2)C(=O)c2sccc2Cl)cc1OC (centres undefined) | / | / | . | . | / | / | / | /
Cc1ccc(-c2nc(C3CCCN(S(=O)(=O)c4cccs4)C3)no2)cc1 (centres undefined) | / | / | . | . | / | / | / | /
COC(=O)\C(C(C)=O)=C(/C=C/C=C/C=C/N(C)C)N(C)C | . | . | . | . | . | 71.0 | . | .
Cc1ccccc1CS(=O)(=O)Cc1ccc(C(=O)Nc2cccc(C)c2C)o1 | / | / | . | . | / | / | / | /
Cc1ccc2cc(CCNC(=O)C(=O)c3c[nH]c4ccccc34)c(=O)[nH]c2c1 | . | . | . | . | . | 71 | . | .
Cn1c(=O)c2cc(S(=O)(=O)N3CCN(Cc4ccccc4)CC3)ccc2n(C)c1=O | / | / | . | . | / | / | / | /
COc1ccc(Cl)cc1-c1cc(C(=O)NCc2ccc(F)cc2)[nH]n1 | / | / | . | . | / | / | / | /
C=CCn1c(SCC(=O)NC)nc2sc3c(c2c1=O)CCC3 | . | . | . | . | . | . | / | / | GRK2 confirm 2=.;FAM quench SP=.
NC(=O)N(CCC(=O)O)c1ccccc1 | . | / | . | . | . | 78 | / | / | GRK2 confirm 2=.;FAM quench SP=.
